Test results from ChEMBL document CHEMBL4689842, “EUbOPEN Chemogenomics Library wave 1” (2021).
Several values for one entry are separate records, joined by “and”; a condition that tells them apart may be missing. Identical values can stand only once.

Tested on: U2OS
Experiment: Multiplex assay against U2OS
Format: toxicity, cell-based
Details: human
Summary of the method: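 Phenotypes for tubulin, mitochondrial mass and membrane permeability are expressed as per cents of healthy-nucleus cells. Cells were stained live at seeding with Hoechst33342, BioTracker Green Microtubule Cytoskeleton Dye, MitoTracker Red and Annexin V Alexa Fluor 680, then imaged after compound addition on a CQ1 microscope at 37°C and 5% CO2. Machine-learning gating in CellPathfinder separated Hoechst high-intensity objects from normal cells, divided normal cells by nuclear state (healthy, pyknosed, fragmented) and divided pyknosed cells into mitotic or apoptotic.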

[1] = 12 h, 1 µM, compound concentration 1 uM, replicate 1
[2] = 12 h, 1 µM, compound concentration 1 uM, replicate 2
[3] = 12 h, 10 µM, compound concentration 10 uM, replicate 1
[4] = 12 h, 10 µM, compound concentration 10 uM, replicate 2
[5] = 24 h, 1 µM, compound concentration 1 uM, replicate 1
[6] = 24 h, 1 µM, compound concentration 1 uM, replicate 2
[7] = 24 h, 10 µM, compound concentration 10 uM, replicate 1
[8] = 24 h, 10 µM, compound concentration 10 uM, replicate 2

For `CC(=O)O[C@H]1C(=O)[C@@]2(C)[C@H]([C@H](OC(=O)c3ccccc3)[C@]3(O)C[C@H](OC(=O)[C@H](O)[C@@H](NC(=O)c4ccccc4)c4ccccc4)C(C)=C1C3(C)C)[C@]1(OC(C)=O)CO[C@@H]1C[C@@H]2O` [PACLITAXEL], the “Population Fragmented Nuclei (%)” value [1] was 6% and 4%, the “Population Healthy Nuclei (%)” value [1] was 86% and 92% and the “Population Hoechst High Intensity Objects (%)” value [1] was 3% and 2%. For the same compound, the “Population Membrane Permeable-Phenotype (%)” value [1] was 15% and 11%, the “Population Mitochondria Different-Phenotype (%)” value [1] was 21% and 22% and the “Population Mitotic Cells (%)” value [1] was 33% and 80%. For the same compound, the “Population Normal (%)” value [1] was 96% and 97%, the “Population Pyknosed Nuclei (%)” value [1] was 7% and 3% and the “Population Tubulin-Different-Phenotype (%)” value [1] was 32% and 25%. The “Population Apoptotic (%)” value [2] was 6% and 8%, the “Population Fragmented Nuclei (%)” value [2] was 7% and the “Population Healthy Nuclei (%)” value [2] was 81% and 84%. The “Population Hoechst High Intensity Objects (%)” value [2] was 10% and 11%, the “Population Membrane Permeable-Phenotype (%)” value [2] was 14% and 7% and the “Population Mitochondria Different-Phenotype (%)” value [2] was 24% and 30%. For the same compound, the “Population Mitotic Cells (%)” value [2] was 93% and 91%, the “Population Normal (%)” value [2] was 90% and 88% and the “Population Pyknosed Nuclei (%)” value [2] was 10% and 8%. For the same compound, the “Population Tubulin-Different-Phenotype (%)” value [2] was 33%, the “Population Apoptotic (%)” value [3] was 30% and 77% and 26% and the “Population Fragmented Nuclei (%)” value [3] was 3% and 5% and 4% and 2%. For the same compound, the “Population Healthy Nuclei (%)” value [3] was 91% and 89%, the “Population Hoechst High Intensity Objects (%)” value [3] was 3% [middle of 4 runs] and the “Population Membrane Permeable-Phenotype (%)” value [3] was 11% and 7%. For the same compound, the “Population Mitochondria Different-Phenotype (%)” value [3] was 19% and 25%, the “Population Normal (%)” value [3] was 96% and 95% and 99% and 98% and the “Population Pyknosed Nuclei (%)” value [3] was 5%. The “Population Tubulin-Different-Phenotype (%)” value [3] was 41% and 30% and 39%, the “Population Fragmented Nuclei (%)” value [4] was 10% and 6% and the “Population Healthy Nuclei (%)” value [4] was 81% and 88% and 83% and 87%. The “Population Hoechst High Intensity Objects (%)” value [4] was 12% and 9% and 11%, the “Population Membrane Permeable-Phenotype (%)” value [4] was 12% and 9% and 8% and 6% and the “Population Mitochondria Different-Phenotype (%)” value [4] was 28% and 20% and 33%. For the same compound, the “Population Mitotic Cells (%)” value [4] was 77% [middle of 4 runs], the “Population Normal (%)” value [4] was 87% and 90% and 88% and the “Population Pyknosed Nuclei (%)” value [4] was 8% and 6% and 2%. For the same compound, the “Population Tubulin-Different-Phenotype (%)” value [4] was 28% and 26% and 31%, the “Population Fragmented Nuclei (%)” value [5] was 4% and the “Population Healthy Nuclei (%)” value [5] was 93% and 90%. For the same compound, the “Population Hoechst High Intensity Objects (%)” value [5] was 1% and 3%, the “Population Membrane Permeable-Phenotype (%)” value [5] was 10% and 3% and the “Population Mitochondria Different-Phenotype (%)” value [5] was 19% and 15%. For the same compound, the “Population Mitotic Cells (%)” value [5] was 40% and 83%, the “Population Normal (%)” value [5] was 98% and 96% and the “Population Pyknosed Nuclei (%)” value [5] was 2% and 5%. For the same compound, the “Population Tubulin-Different-Phenotype (%)” value [5] was 35%, the “Population Apoptotic (%)” value [6] was 38% and 33% and the “Population Fragmented Nuclei (%)” value [6] was 5%. For the same compound, the “Population Healthy Nuclei (%)” value [6] was 87% and 91%, the “Population Hoechst High Intensity Objects (%)” value [6] was 6% and 7% and the “Population Membrane Permeable-Phenotype (%)” value [6] was 12% and 9%. For the same compound, the “Population Mitochondria Different-Phenotype (%)” value [6] was 23% and 26%, the “Population Mitotic Cells (%)” value [6] was 61% and 66% and the “Population Normal (%)” value [6] was 93% and 92%. For the same compound, the “Population Pyknosed Nuclei (%)” value [6] was 6% and 4%, the “Population Tubulin-Different-Phenotype (%)” value [6] was 37% and 33% and the “Population Apoptotic (%)” value [7] was 37% and 21%. For the same compound, the “Population Fragmented Nuclei (%)” value [7] was 3% and 2%, the “Population Healthy Nuclei (%)” value [7] was 94% and 91% and 93% and the “Population Hoechst High Intensity Objects (%)” value [7] was 2% and 1%. The “Population Membrane Permeable-Phenotype (%)” value [7] was 6% and 4%, the “Population Mitochondria Different-Phenotype (%)” value [7] was 26% and 17% and 29% and the “Population Mitotic Cells (%)” value [7] was 62% and 78%. For the same compound, the “Population Normal (%)” value [7] was 97% and 98%, the “Population Pyknosed Nuclei (%)” value [7] was 2% and 4% and 5% and the “Population Tubulin-Different-Phenotype (%)” value [7] was 50% and 38% and 34% and 37%. The “Population Apoptotic (%)” value [8] was 50% [middle of 4 runs], the “Population Fragmented Nuclei (%)” value [8] was 10% and 5% and 7% and the “Population Healthy Nuclei (%)” value [8] was 81% and 86% and 85%. The “Population Hoechst High Intensity Objects (%)” value [8] was 5% and 3% and 4% and 9%, the “Population Mitochondria Different-Phenotype (%)” value [8] was 32% [middle of 4 runs] and the “Population Mitotic Cells (%)” value [8] was 45% and 66% and 50% and 64%. For the same compound, the “Population Normal (%)” value [8] was 94% and 96% and 95% and 90%, the “Population Pyknosed Nuclei (%)” value [8] was 8% and 3% and 6% and the “Population Tubulin-Different-Phenotype (%)” value [8] was 31% and 26% and 27%.
